Activity calls are given as the source filed them.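 The calls were made as follows: active = LXR activation with EC50, the half-maximal effective concentration, of 10 µM or lower; inactive = the rest.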
Biological target: Oxysterols receptor LXR-beta (Homo sapiens) (UniProt P55055)
Test: dose-dependent LXR ligand-binding domain activation – cell-based, luminescence, powder sample, selectivity assay for RORA inverse agonist project, dose response (AID 463150)
Settings: HEK293T GAL4-LXR LBD luciferase reporter, 18-24 h
Summary of the method: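 System – HEK293T with GAL4-LXR LBD fusion and UAS luciferase reporter · Dosing – 10-point dilution series, top nominal concentration 10 µM · Timing – 24 h bulk reverse transfection before replating, then 20 h compound exposure · Signal – luciferase reporter luminescence · Read-out – EC50 from sigmoidal fit of percent activation · Controls – DMSO-treated cells as normalization reference for luminescence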

Oxysterols receptor LXR-beta (Homo sapiens), sequence (P55055 whole entry, looked up, the tested form may be a part): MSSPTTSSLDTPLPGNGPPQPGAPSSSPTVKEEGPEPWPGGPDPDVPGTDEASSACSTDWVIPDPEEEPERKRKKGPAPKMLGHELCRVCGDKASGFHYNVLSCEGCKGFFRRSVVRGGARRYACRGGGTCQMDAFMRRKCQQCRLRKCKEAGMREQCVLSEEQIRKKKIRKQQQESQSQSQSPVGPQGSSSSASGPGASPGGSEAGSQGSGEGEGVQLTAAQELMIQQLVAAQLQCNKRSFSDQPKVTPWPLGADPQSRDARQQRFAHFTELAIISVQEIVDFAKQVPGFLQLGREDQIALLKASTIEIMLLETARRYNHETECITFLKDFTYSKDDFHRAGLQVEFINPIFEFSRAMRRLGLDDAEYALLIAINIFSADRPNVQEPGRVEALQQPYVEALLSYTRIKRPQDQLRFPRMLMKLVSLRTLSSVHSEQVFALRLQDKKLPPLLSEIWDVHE

EC50: > 10 µM (inactive)
Structure (SMILES): O=S(=O)(Nc1ccc(C(O)(C(F)(F)F)C(F)(F)F)cc1)c1cccs1

Reference: PubChem BioAssay AID463150 (The Scripps Research Institute Molecular Screening Center, 2010)
